Experimental data from ChEMBL document CHEMBL1149263, “Structure-activity relationships in platelet-activating factor. 12. Synthesis and biological evaluation of platelet-activating factor antagonists with anti-HIV-1 activity” (J Med Chem, 2004).

Legend:
[1] = test system: Human immunodeficiency virus 1; experiment: Antiviral activity against HIV1 BAL in human MDM cells; assay type: functional, organism-based; settings: Human immunodeficiency virus 1, BAL
Outline: (§1)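 Monocyte-derived macrophages were infected with the macrophage-tropic HIV-1/Ba-L strain. HIV-1 replication was read as reverse transcriptase activity in culture supernatants. Values come from a single measurement.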

[2] = Cytotoxicity against human MDM cells by neutral red staining; assay type: cell-based
Outline: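 Fifty percent cytotoxic concentration in monocyte-derived macrophages, assessed by neutral red staining.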

Plasma = experiment: Inhibition of PAF-induced platelet aggregation in rabbit platelet-rich plasma; assay type: functional; settings: Oryctolagus cuniculus
Outline: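 Rabbit platelet-rich plasma was prepared from New Zealand rabbit auricular-artery blood collected in 3.8% citrate (pH 7.4) and spun 15 min at 1200 rpm. Antagonists in EtOH (10⁻² to 10⁻⁷ M) were added to stirred PRP for 2 min, then challenged with 2.5 nM PAF. Aggregation was followed by light transmission against a PAF-alone control. IC50 was taken from dose–response curves (five or six determinations).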

[3] = test system: Human immunodeficiency virus 1; experiment: Inhibition of HIV1 BAL replication in MDM cells assessed by measuring reverse transcriptase at 100 uM; assay type: functional; settings: Human immunodeficiency virus 1, BAL; outline: as §1
[4] = Cytotoxicity against human MDM cells by neutral red staining at 10 uM; assay type: cell-based
[5] = Cytotoxicity against human MDM cells by neutral red staining at 1 uM; assay type: cell-based
[6] = Partition coefficient, log P of the compound; assay type: physicochemical; settings: octanol/water
Rattus norvegicus [7] = experiment: Cmax in Sprague-Dawley rat at 100 mg/kg, iv normalized to 1 mg/kg; assay type: ADME, organism-based; set-up: dose 100 mg/kg, route intravenous; settings: in vivo
Outline: (§2)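 Single dose given to male Sprague–Dawley rats, three animals. Each animal received 100 mg/kg iv and 500 mg/kg orally. Plasma Cmax, t1/2, AUC and oral bioavailability were determined, and all parameters were normalized to a 1 mg/kg dose so the two routes could be compared.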

[8] = Half life in Sprague-Dawley rat at 100 mg/kg, iv normalized to 1 mg/kg; assay type: ADME, organism-based; settings: in vivo; outline: as §2
Rattus norvegicus [9] = experiment: AUC in Sprague-Dawley rat at 100 mg/kg, iv normalized to 1 mg/kg; assay type: ADME, organism-based, Plasma; settings: in vivo; outline: as §2
Rattus norvegicus [10] = experiment: Cmax in Sprague-Dawley rat at 500 mg/kg, po normalized to 1 mg/kg; assay type: ADME, organism-based; set-up: dose 500 mg/kg, route oral; settings: in vivo; outline: as §2
[11] = Half life in Sprague-Dawley rat at 500 mg/kg, po normalized to 1 mg/kg; assay type: ADME, organism-based; settings: in vivo; outline: as §2
Rattus norvegicus [12] = experiment: AUC in Sprague-Dawley rat at 500 mg/kg, po normalized to 1 mg/kg; assay type: ADME, organism-based, Plasma; settings: in vivo; outline: as §2
[13] = Bioavailability in Sprague-Dawley rat at 500 mg/kg, po normalized to 1 mg/kg; assay type: ADME, organism-based; settings: in vivo; outline: as §2
Mus musculus = species on record: Mus musculus; experiment: Blood-brain transfer coefficient in OF1 mouse by in situ brain perfusion method; assay type: ADME, organism-based; settings: in vivo
Outline: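 In situ brain perfusion in anaesthetized mice (ip xylazine 8 mg/kg, ketamine 140 mg/kg) through a right common carotid catheter. Perfusate was bicarbonate-buffered saline with 9 mM D-glucose, gassed 95% O2/5% CO2, pH 7.4, 37 °C, carrying [³H]tracer at 0.3–0.4 μCi/mL, with [¹⁴C]sucrose as vascular marker. Brain distribution volume was computed from right-hemisphere radioactivity; five animals.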

SMILES	IC50 [1] [µM]	IC50 (Plasma) [µM]	CC50 [2] [µM]	also measured
COc1cc(C(=O)N2CCN(C(=O)c3cc(OC)c(OC)c(OC)c3)C(CNC(=O)Nc3c(C)cccc3C)C2)cc(OC)c1OC (stereo not drawn)	32	> 10	> 100	
CCN(CC)C(=O)NCC1CN(C(=O)c2cc(OC)c(OC)c(OC)c2)CCN1C(=O)c1cc(OC)c(OC)c(OC)c1 (stereo not drawn)	40	> 10	> 100	
CCN(CC)C(=S)OCC1CN(C(=O)c2cc(OC)c(OC)c(OC)c2)CCN1C(=O)c1cc(OC)c(OC)c(OC)c1 (stereo not drawn)		> 5	> 1	Activity [4]: Toxic; Activity [5]: Not Active
CCCCCCNC(=O)NCC1CN(C(=O)c2cc(OC)c(OC)c(OC)c2)CCN1C(=O)c1cc(OC)c(OC)c(OC)c1 (stereo not drawn)	1	> 10	> 100	
CCC(=O)OCC1CN(C(=O)c2cc(OC)c(OC)c(OC)c2)CCN1C(=O)c1cc(OC)c(OC)c(OC)c1 (stereo not drawn)	> 100	0.158	> 100	
COc1cc(C(=O)N2CCN(C(=O)c3cc(OC)c(OC)c(OC)c3)C(COC(=S)N(C)C)C2)cc(OC)c1OC (stereo not drawn)		1.6	> 100	inhibition at 100 µM [3]: 76%
COc1cc(C(=O)N2CCN(C(=O)c3cc(OC)c(OC)c(OC)c3)C(CNC(=O)OC(C)C)C2)cc(OC)c1OC (stereo not drawn)	25	5	> 100	
[3H]COc1c(OC)cc(C(=O)N2CCN(C(=O)c3cc(OC)c(OC)c(OC)c3)C(COC(=O)N(CC)CC)C2)cc1OC (stereo not drawn)				Kin (Mus musculus): 1.02 µL/s/g

The next lines start with results.

IC50 [1] [µM]	IC50 (Plasma) [µM]	SMILES	CC50 [2] [µM]	also measured
> 10	> 10	CCCN(CCC)C(=O)NCC1CN(C(=O)c2cc(OC)c(OC)c(OC)c2)CCN1C(=O)c1cc(OC)c(OC)c(OC)c1 (stereo not drawn)	> 100	
	0.37	CCCN(CCC)C(=O)OCC1CN(C(=O)c2cc(OC)c(OC)c(OC)c2)CCN1C(=O)c1cc(OC)c(OC)c(OC)c1 (stereo not drawn)	> 100	inhibition at 100 µM [3]: 66%
10	0.67	CCCCNC(=O)OCC1CN(C(=O)c2cc(OC)c(OC)c(OC)c2)CCN1C(=O)c1cc(OC)c(OC)c(OC)c1 (stereo not drawn)	> 100	
11	8	CCN(CC)C(=O)OCC1CN(C(=O)c2cc(OC)c(OC)c(OC)c2)CCN1C(=O)c1cc(OC)c(OC)c(OC)c1 (stereo not drawn) [PMS-601]	> 1000	logP [6]: 0.8; Cmax (Rattus norvegicus [7]): 861 ng/mL; half-life [8]: 2.14 h; AUC (Rattus norvegicus [9]): 1828 ng·h/mL; Cmax (Rattus norvegicus [10]): 33 ng/mL; half-life [11]: 2.29 h; AUC (Rattus norvegicus [12]): 177 ng·h/mL; bioavailability [13]: 10.9%
